Data on one molecule can be found in article PMC3134944 (Current Chemical Genomics, 2011).

The target in test [1] is recombinant human GST-GAPDHS (Homo sapiens, UniProt O14556). The test is described as follows: GAPDHS dose response / IC50 determination. It is filed as biochemical. In a few lines: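 IC50 against GST-GAPDHS used the single-point assay conditions with two-fold serial dilutions in DMSO, giving 10 final concentrations from 80 µM to […]. Percent inhibition at each concentration was fitted to a four-parameter variable-slope equation for IC50 and Hill slope. Some runs included 0.01% Tween-20 (final). Ligand efficiency and binding efficiency index were calculated from IC50.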
Sequence of recombinant human GST-GAPDHS (O14556 69-408): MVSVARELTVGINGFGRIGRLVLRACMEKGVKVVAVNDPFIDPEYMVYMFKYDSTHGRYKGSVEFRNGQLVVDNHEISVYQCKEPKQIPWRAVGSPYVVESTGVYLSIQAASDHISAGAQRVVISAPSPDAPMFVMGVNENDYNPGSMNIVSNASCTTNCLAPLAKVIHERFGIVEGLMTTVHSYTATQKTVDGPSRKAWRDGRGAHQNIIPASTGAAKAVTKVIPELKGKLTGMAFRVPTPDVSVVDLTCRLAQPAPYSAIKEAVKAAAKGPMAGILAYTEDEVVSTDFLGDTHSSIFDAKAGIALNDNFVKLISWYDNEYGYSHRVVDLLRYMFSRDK

A further test concerns GAPDH isozymes. The note with it: ref PMID: 12788228, PMID: 2353814; cited from earlier work.
Another test has as its system purified his-GAPDHS. The note with it: baculovirus/insect cell expressed his-GAPDHS ref 22; cited from earlier work.

For orientation: IC50 means the concentration at which inhibition is half-maximal.

On to `CC1=CC(=O)c2ccccc2C1=O` [Menadione], for which the IC50 is 47 µM in test [1] (IC50, follow up, absence of Tween-20, dry powder, no detergent) and 53 µM in test [1] (IC50 in the presence of 0.01% Tween-20, dry powder, 0.01% Tween-20). Besides, the “inhibitor of GAPDH isozymes in vivo” value with GAPDH isozymes is on record as “non-selective inhibitor”. Besides, in the test with purified his-GAPDHS, the “active in Prestwick screen against his-GAPDHS” value is given as “identified as actives”.
